Laboratory results published in the EternaBench riboswitch data.

System: MS2 coat protein
Test: apparent Kd, MS2 coat protein; higher = weaker binding; RNA-MaP array; FMN 200 µM where present
How it was run: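 Stalled E. coli RNA polymerase transcribed the designs on Illumina sequencing-chip clusters. SNAP-549-labelled MS2 coat protein was titrated from 0.7 or 1.5 nM, doubling to 3 µM, without and then with constant ligand, in 100 mM Tris-HCl pH 7.5, 80 mM KCl, 4 mM MgCl2, BSA, DTT, yeast tRNA and Tween-20. Per-cluster binding curves were fitted to green signal normalised to red-channel RNA signal and control-cluster median Fmax. The apparent Kd is the median of the filtered fits.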

[1] = designed as: ON switch for flavin mononucleotide, no ligand
[2] = ligand present: flavin mononucleotide, designed as: ON switch for flavin mononucleotide
[3] = designed as: OFF switch for flavin mononucleotide, no ligand
[4] = ligand present: flavin mononucleotide, designed as: OFF switch for flavin mononucleotide

Sequence	apparent Kd [1]	apparent Kd [2]	apparent Kd [3]	apparent Kd [4]
AGUGUCGGCACAGGAUAUGAGAUGCCGGCAGACAUGAGGAUCACCCAUGUAAGCGAACCGGGCAGUCAGAAGGGUGAUCGACGA	161 nM	29.7 nM	–	–
UUUUAGUCAGGAUAUACAUGAGGAUCACCCAUGUAAAAUUUUAAUUUAAUUUUAAGGUGUAGAAGGGACAUUAA	–	–	27.6 nM	29.4 nM
GGUCCAAUAUGAGGAUAUAGCAUCGUAUAGAUGCUAGAAGGCGUGUCGGUAGACAUGAGGAUCACCCAUGUAUUACAAUGGACC	114 nM	32 nM	–	–
AAUCGGGAGCAGAAGGCAUGUCAUAAGACAUGAGGAUCACCCAUGUAGUUAAGGCGAAAGCCGCAUGAGGAUAUGCUCCCGUAA	71.2 nM	6.27 nM	–	–
UUUAAUUUGUAGAAGGACGACUAUUAAUAUUUCGUAGGAUAUACUAUUUACAUGAGGAUCACCCAUGUUUAAAUGGAACAAUGU	–	–	8.35 nM	12.4 nM
GGACGGUUAGUGAGGAUAUGCUCUACCUCGGUAGAGCAGAAGGCACAUGAGGAUCACCCAUGUGAUAACUGUUC	–	–	18.6 nM	21.8 nM
AGUCUGAGAGGAUAUACAUGAAAAAAAAAAGUUAGAUCCCUACAUGAGGAUCACCCAUGUAGAAGGCUCUGACA	–	–	19.2 nM	16.7 nM
GGUGCCAUGUAGAAGGCAGAUCUGAUUCAGAUCUGAGGAUAUACAUGAGGAUCACCCAUGUAAAGGCACCGCACGAGAGUGCAA	–	–	6.51 nM	8.81 nM
GCCGGAGCAGGAUAUUCAAUAUCACACAUGAGGAUCACCCAUGUCCAGCGAAAGCUGGAGGGAGAAGGGCUCUGGC	–	–	70.8 nM	20.3 nM
CGAAGUCCGUAGAAGGGUGACAUGAGGAUCACCCAUGUGCGAGCGGAGGGAGUCAGCGGCUCGCCACAGGAUAUACGGAGCACG	61.2 nM	51 nM	–	–
CGCAAACAUGAGGAUCACCCAUGUCAAUGUGAUCAAGGAUAUGGGUUCCGAAAUGGAACACCAGAAGGUGAGUAAU	142 nM	37.3 nM	–	–
UGACACAUGAGGGUCUCCCUUGACAUGAGGAUCACCCAUGUGCAGGAUAUACGUGUGAUGGUAUAGUAGAAGGGCACUCUAUGU	–	–	30.6 nM	40.5 nM
GGAGCACAUAUUAACAUGAGGAUCACCCAUGUCAAAAGACAUGAGGAUAUGGAUCCGAAAAGGAUCCAGAAGGCAUGGUGCUCC	268 nM	14.3 nM	–	–
UGGUACUAGGGAGGAUAUGGGAAGAUACAUGAGGAUCACCCAUGUUUAUGAAUGCCGAGAGGCAACUAGAAGGCCCUAGUACCU	292 nM	13 nM	–	–
GUAGCUAUCGGAGGAUAUUCAUAGCCGAAAGGCACAUGAGGAUCACCCAUGUGCGGAAACGCUUGGGAGAAGGCCGAUAGCUAC	25 nM	15.1 nM	–	–
GGAACAACAUGAGGAUAUCGAUGAGUAUAGAGUCGAGAAGGCAUGUCAUAAGACAUGAGGAUCACCCAUGUAGUUACAAUACCA	1010 nM	69.2 nM	–	–
UCAUGAAGGACAGGAUAUGGACAUGAGGAUCACCCAUGUACAUGGGAUUAUAUACUGAAUUUAUACUAGAAGGGUUACAUAAAU	–	–	44.7 nM	30.2 nM
UGUAAUGUUAUUACAGAGGUUUAGAAGGAUAUACAUCGACAUGACCGUACAUGAGGAUCACCCAUGUAGAAGGUCUAACUUCGU	–	–	5.43 nM	5.31 nM
ACGACGAAAAUCGAACGAUGUAGCAGAAGGACAUGAGGAUCACCCAUGUAAAAUGUAACAGCCAUGUAGGAUAUGCUACAUCGA	–	–	40.9 nM	272 nM
CUUUUAUAAUAGAAGGUUGACUUUAAGUGGAUCACCCAUGUGUAGGUACAAAGGAUAUGUAGUUACAUGAGGAUCACCCAUGUU	306 nM	201 nM	–	–
UGGUACAUCGGAGGAUAUCAUGUGAAAACAUGAGGAUCACCCAUGUCGAUGGAGACAUCGGAGAUUGAGAAGGCCGAUGUACCU	1470 nM	49.9 nM	–	–
UGCGUACAAGCAGACAUGAGGAUCACCCAUGUGGUCUCAUGCGAGGAUAUCGGGAAGGAGGAUUCCGAGAAGGUGCGGUGAGCC	157 nM	39.6 nM	–	–
UGGGCUUUAGGAUAUGCGUGUUGUAGUCGGCGAUGUGGUUCACAUGAGGAUCACCCAUGUAGAAGGAGGGUUUA	–	–	139 nM	120 nM
CCCUCGUAGUAGAAGGGCGGCCGAAAUCUGCACGCAGGAUAUACAUGAGGAUCACCCAUGUACUGAGCUGAAGAGCACUUGGAA	–	–	15.1 nM	14.5 nM
CCUCUACAUGAGGAUCACCCAUGUGAGGAUAUCUCGGAAAAGCCACUUAAGGUACUCCAGAGAAGGCACGUGUA	–	–	14.6 nM	23.7 nM
AAAAAGCGAGGAUAUACAUGAGGAUCACCCAUGUAAAAAACAUGGGAUGAAACAUCAUGUAGAAGGCGCAAAAA	–	–	22.6 nM	26 nM
UAGGAGUACGUAGGAUAUGUAGGAUAUUCCUACAUGAGGAUCACCCAUGUAUGCAUGGAAGAAGGACAGAAGGACGUGCUCCUU	200 nM	13.2 nM	–	–
CAAUUCUGAGGAUAUCGAUUUUUGUACAUGAGGAUCACCCAUGUCCUUUUUAUUUAAUCCCGAGAAGGCAGUGUAU	–	–	23.3 nM	26.1 nM

Sequence	apparent Kd [1]	apparent Kd [2]	apparent Kd [3]	apparent Kd [4]
GCCAGUUAUGUAGGAUAUGCGCAGCGAGCCUGAGCAGAAGGACAUGAGGAUCACCCAUGUGUUGCGGUUUGAGUACUAAUCGCU	–	–	24.3 nM	134 nM
UGAUAGGACAGAGGAUAUACGUGCUAGAGAUACUAGCAAAGUAUCUUGACAUGAGGAUCACCCAUGUAGAAGGCUGUCCUAUCU	–	–	5.99 nM	14.3 nM
AAUUAAUUGUAGAAGGUACUUAAUUAUGAUAUGUAAGGAUAUACGAUAUUAUAACGACAUGUAUGACAUGAGGAUCACCCAUGU	11.2 nM	8.4 nM	–	–
UGGUACUAGGGAGGAUAUGGGAAGAUACAUGAGGAUCACCCAUGUUUAAGAAAGCCGAGAGGCAACUAGAAGGCCCUAGUACCU	278 nM	13.8 nM	–	–
UGUUGUAAUACAGGAUAUAUAUUAUUUUUAUUUAUAGAAGGGUAAUCACAUGAGGAUCACCCAUGUAUAUACGAGGAAGAAGAG	209 nM	251 nM	–	–
UAUUUAAUCAUAGGAUAUAGUGUGUAAUUUGGACUAGAAGGAUGUAACAUGAGGAUCACCCAUGUGGUAAAUGGGAUACAUUCC	125 nM	132 nM	–	–
CUACGCUAGGAGAAGGGCUAGAGUGUGAUAUAUUUGCCCGCGAGCACAUGAGGAUCACCCAUGUAGCAGGAUAUCCAAGCCGGU	–	–	7.59 nM	16.8 nM
AAACUACUAGGAUAUACAACGGUGUCCUAACUACUAAGAAAACAUGAGGAUCACCCAUGUAGAAGGAGUAGUGA	–	–	34.5 nM	62.3 nM
AAAAAACAUGAGGAUCACCCAUGUCAAAAGACAUGAGGAUAUGUACAGACUUCGGUCUGUACAGAAGGCAUGUCUU	25.7 nM	18.4 nM	–	–
CUGCUCCGUGUAGGAUAUCCGGGCAACCAAUCCGGAGAAGGACAUGAGGAUCACCCAUGUAUGUUAUUAUCACGUGAAGCGUCC	–	–	23 nM	25.3 nM
ACAUGAUCAGGAUAUACAUGAGGAUCACCCAUGUAUUUCAAAAAGGGACUUUCUUUAUGUAGAAGGGAUCUUGU	–	–	15.8 nM	43.1 nM
CUAGCUAUCGGAGGAUAUUCAUACCGGAAACGGACAUGAGGAUCACCCAUGUGCCGAAAGGCUUGGGAGAAGGCCGAUAGCUAG	272 nM	20.6 nM	–	–
CAUGUCCUCACAGGAUAUGCUGGACUUUGUCCAGCAGAAGGGUGAACAUGAGGAUCACCCAUGUAAUGGACAUGUAUAUUUAAU	801 nM	50.9 nM	–	–
UUAUGCUGAGAGAAGGUUCAAACUACAUAUUGCGCACAUGAGGAUCACCCAUGUUGGUGAAUAAGAAAGGAUAUUUUACUGUAU	–	–	63.2 nM	43.1 nM
UGAACUUCAGAGAAGGUCGAACGGCAACGAUUCGAAGGAUAUCUGGAAACAUGAGGAUCACCCAUGUAACCGGGUGGAUGUCCU	–	–	43.3 nM	182 nM
CUCCUCCUGGUCAGGAUAUGAGCUUUAUCGGAUAUUCAGAAGGGACAUGAGGAUCACCCAUGUAACGUCGCUGG	–	–	14.8 nM	17.2 nM
GUCAAGUGAGGAUAUGAUUGUACAACAGACUAACAUCUACAUCAGAAGGCACAUGAGGAUCACCCAUGUUUGUC	–	–	17.7 nM	15.8 nM
GACUCGCGCACAGGAUAUCCACGGAGCGGACGUGGAGAAGGGUGACAUGAGGAUCACCCAUGUACGUGAGUCUAGAUCACUUCC	67.2 nM	25 nM	–	–
GUUGUAUUAAGUUCAUACUAUAUGAUAGAAGGUGAAAGAUAGACAUGAGGAUCACCCAUGUAAUUCAAGGAUAUGUAGUUACUC	28.4 nM	20.4 nM	–	–
UAUAUAUAGUAAGGAUAUGUAUUUAUAUUAUAAACAGAAGGUACUGACAUGAGGAUCACCCAUGUUUUAGUGUGGGCAUGUAGA	–	–	77.9 nM	114 nM
CGCGAACAGUUUUACAUGAGGAUCACCCAUGUGGACUCAUGGUAGGAUAUCGGGAAGGAGGAAACCGAGAAGGGCUGGUGAGCC	312 nM	256 nM	–	–
AGGCGAGUAGGAUAUGCGUAUUUACGGGAAAGCUGGAUGAUACAUGAGGAUCACCCAUGUAGAAGGGCUCUGAA	–	–	19.2 nM	15.3 nM
UGGUUGUGUGUCAGGAUAUGGUCUGGUGUUUCGGGCUAGAAGGGACAUGAGGAUCACCCAUGUGGCUGGUGCGC	–	–	149 nM	186 nM
CGAUAUUAUGCAGGAUAUCUAUCUUGAAUGAGGAGAGAAGGGCAUAGGGAGACAUAAGCCUUAUUACAUGAGGAUCACCCAUGU	–	–	11.2 nM	9.38 nM
AACUAUGUAUUUAUAGUGUCUGACAGAAGGCAAUAGGUUGUGACCGACAUGAGGAUCACCCAUGUUGAGGAUAUGUCUAGCUAC	–	–	40.4 nM	264 nM
CAUUAUUAUCGAGGAUAUCCUAUUGAAAUUCUGGGAGAAGGCGGACUCAACAUGAGGAUCACCCAUGUGAGACGGAUGCUAGGG	–	–	20.2 nM	15.8 nM
UUUAUUUUGCAAGGAUAUGUUUAAUUUUAGUUUCCUUAUACAUGAGGAUCACCCAUGUUAUACUUACAGAAGGUGCAUAAUUUU	–	–	81.6 nM	59 nM
